In assay [1] the test system is Rattus norvegicus. In words: Effect of in vivo DOPA accumulation in nonpretreated rats at limbic region, at 5 mg/kg dosage administered subcutaneously; I = Inactive. Format: functional, organism-based. On the set-up: dose 5 mg/kg. The note with it: Limbic system. The procedure, abridged:
(§1)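 Nonpretreated rats given test drug sc 65 min and NSD 1015 (100 mg/kg ip) 30 min before death; saline controls. Limbic and striatal DOPA by HPLC with electrochemical detection.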

Assay [2] relates to Rattus norvegicus. Description: Effect on in vivo DOPA accumulation in nonpretreated rats at striatum region at 5 mg/kg dosage administered subcutaneously; I = Inactive. It counts as functional, organism-based. On the set-up: dose 5 mg/kg. An outline of the steps: as §1
The test system of assay [3] is Rattus norvegicus. In words: Effect of in vivo DOPA accumulation in reserpine-pretreated rats at limbic region, at 5 mg/kg dosage administered subcutaneously. Format: functional, Limbic system. The note with it: route subcutaneous.
The subject of assay [4] is Rattus norvegicus. In words: In vivo locomotor activity (accumulated counts/30 min) in reserpine-pretreated rats, after subcutaneous administration of 39 uM/Kg. Format: functional. An outline of the steps: (§2)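 Rats pretreated with reserpine 5 mg/kg sc 18 h earlier, then test drug sc immediately before session; photocell motility counts accumulated over 30 min, with gross behaviour observed through mirror. Mean ± SEM, n = 3-4; Student's t test vs saline controls; haloperidol pretreatment 0.5 mg/kg ip 30 min before used to test antagonism.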

Assay [5] relates to Rattus norvegicus. Description: Effect of in vivo DOPA accumulation in reserpine-pretreated rats at striatum region, at 5 mg/kg dosage administered sc. The following applies: route subcutaneous. It counts as functional.
For assay [6], the system named is Rattus norvegicus. Description: In vivo locomotor activity (accumulated counts/30 min) in nonpretreated rats after subcutaneous administration of 3.2 uM/Kg. Format: functional. An outline of the steps:
(§3)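 Nonpretreated rats injected sc with test drug 5 min before session; motility by photocell recording, counts accumulated over 30 min. Expressed as percent of saline controls, means ± SEM, n = 3-5; Student's t test vs saline controls.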

In assay [7] the test system is Rattus norvegicus. Description: In vivo locomotor activity (accumulated counts/30 min) in reserpine-pretreated rats, after subcutaneous administration of 3.2 uM/Kg. It counts as functional. The procedure, abridged:
as §2

Assay [8] relates to Rattus norvegicus. In words: In vivo locomotor activity (accumulated counts/30 min) in nonpretreated rats after subcutaneous administration of 0.32 uM/Kg. It counts as functional. The procedure, abridged: as §3
Assay [9] deals with Rattus norvegicus. In words: Effect of in vivo DOPA accumulation in reserpine-pretreated rats at striatum region, at 5 mg/kg dosage administered subcutaneously. The following applies: sc, route subcutaneous. It counts as functional.
Assay [10] concerns Rattus norvegicus. Description: Evaluated for in vivo locomotor activity in nonpretreated rats, measured as accumulated counts/30 min at a dose of 52 umol/kg administered sc. It counts as functional. An outline of the steps: as §3
In assay [11] the test system is Rattus norvegicus. In words: In vivo locomotor activity (accumulated counts/30 min) in reserpine-pretreated rats, after subcutaneous administration of 52 uM/Kg. Format: functional. An outline of the steps: as §2
In assay [12] the test system is Rattus norvegicus. In words: In vivo locomotor activity (accumulated counts/30 min) in reserpine-pretreated rats, after subcutaneous administration of 0.31 umol/kg. Format: functional. An outline of the steps:
as §2

Assay [13] relates to Rattus norvegicus. In words: Effect of in vivo DOPA accumulation in reserpine-pretreated rats at limbic region, at 5 mg/kg dosage administered subcutaneously; I = Inactive. The following applies: Limbic system. It counts as functional, organism-based. On the set-up: dose 5 mg/kg.
Assay [14] relates to Rattus norvegicus. Description: Effect of in vivo DOPA accumulation in reserpine-pretreated rats at striatum region, at 5 mg/kg dosage administered sc; I = Inactive. Format: functional, organism-based. Also noted: dose 5 mg/kg.
Assay [15] concerns Rattus norvegicus. In words: Effect on in vivo DOPA accumulation in nonpretreated rats at Limbic region, at 5 mg/kg dosage administered subcutaneously; I = Inactive. Format: functional, organism-based. On the set-up: dose 5 mg/kg. The note with it: Limbic system. An outline of the steps: as §1
Assay [16] has as its system Rattus norvegicus. In words: Effect on in vivo DOPA accumulation in nonpretreated rats at striatum region, at 5 mg/kg dosage administered subcutaneously; I = Inactive. Format: functional, organism-based. On the set-up: dose 5 mg/kg. An outline of the steps: as §1
Assay [17] has as its system Rattus norvegicus. Description: In vivo locomotor activity (accumulated counts/30 min) in reserpine-pretreated rats, after subcutaneous administration of 0.32 uM/Kg. Format: functional. An outline of the steps: as §2
For assay [18], the system named is Rattus norvegicus. In words: In vivo locomotor activity (accumulated counts/30 min) in reserpine-pretreated rats, after subcutaneous administration of 10 uM/Kg. Format: functional. The procedure, abridged: as §2
Where [19] appears, read: Rattus norvegicus, Limbic system, sc, read-out: ED50.

Molecules are shown by their SMILES. The source made the active and inactive calls. No cut-off for these calls is given here.

Regarding `CCCN(CCC)[C@@H]1Cc2cccc(O)c2C[C@H]1C` (stereo in doubt; (+)5) [listing 1 of 2 here], the ED50 entry in the assay with Rattus norvegicus [1] and in the assay on Rattus norvegicus [2] was “inactive” throughout.
For the molecule `CCCN(CCC)[C@@H]1CCc2c(O)cccc2C1`, the ED50 with Rattus norvegicus [3] (setting [19]) was 0.41 µmol/kg; in the assay on Rattus norvegicus [5] it was 0.65 µmol/kg. In the assay with Rattus norvegicus [4], the Locomotor activity worked out at 43.
Take `CN1CCc2cccc3c2[C@H]1Cc1ccc(O)c(O)c1-3` [APOMORPHINE]: the ED50 in the assay with Rattus norvegicus [3] (setting [19]) was 0.041 µmol/kg; with Rattus norvegicus [5] it was 0.044 µmol/kg. Also, the results for the Locomotor activity in the assay on Rattus norvegicus [6], in the assay on Rattus norvegicus [7] and with Rattus norvegicus [8] were 277, 366 and 52, respectively.
For `CCCN(CCC)[C@@H]1Cc2cccc(O)c2C[C@H]1C` (stereo in doubt; (+)5) [listing 2 of 2 here], the ED50 with Rattus norvegicus [3] (dose 5 mg/kg) came to 25 µM/kg; with Rattus norvegicus [9], 25 µmol/kg. Besides, the Locomotor activity in the assay on Rattus norvegicus [10] was found to be 84; with Rattus norvegicus [11], 55.
`CCCN(CCC)[C@H]1CCc2c(O)cccc2C1`: the ED50 in the assay on Rattus norvegicus [3] (setting [19]) and with Rattus norvegicus [5] was 0.004 µmol/kg in each case. Also, in the assay on Rattus norvegicus [12], the Locomotor activity came to 155.
As to `CCCN(CCC)[C@@H]1Cc2cccc(O)c2C[C@H]1C` (stereo in doubt; (-)5), the ED50 came to 3.5 µM/kg in the assay on Rattus norvegicus [3] (dose 5 mg/kg) and 3.1 µmol/kg with Rattus norvegicus [5]. In the assay on Rattus norvegicus [11], the Locomotor activity was 53.
Take `CCCN(CCC)[C@@H]1Cc2cccc(O)c2C[C@@H]1C`: the ED50 in the assay on Rattus norvegicus [3] (setting [19]) and with Rattus norvegicus [5] was 0.005 µmol/kg throughout. The ED50 entry in the assay on Rattus norvegicus [13], in the assay with Rattus norvegicus [14], with Rattus norvegicus [15] and with Rattus norvegicus [16] was “inactive” each time. Further, the Locomotor activity with Rattus norvegicus [17] came out at 110; in the assay on Rattus norvegicus [18] it was 12; in the assay with Rattus norvegicus [10], 70.

The record behind these values is ChEMBL document CHEMBL1123775, “C3-methylated 5-hydroxy-2-(dipropylamino)tetralins: conformational and steric parameters of importance for central dopamine receptor activation” (1987).
